Experimental data as given in PubChem BioAssay.
The source made the active and inactive calls.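 Rule for the calls, unless noted: active = viability at or below 30% in both replicate assays; inconclusive = viability at or below 30% in just one of the two assays; inactive = the rest.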

How the values were obtained:
[1] = molecular target: Pantothenate synthetase (Mycobacterium tuberculosis (strain ATCC 25618 / H37Rv)) (UniProt P9WIL5); test: Coupled enzyme confirmation of inhibitors against recombinant Mtb PanC (AID 375; call rule not given here;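 note: 0% = full reaction with vehicle and 100% = no enzyme background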); settings: coupled enzyme assay; at 10 µM, stronger effect = higher value
[2] = reduced viability of SK-BR-3 breast cancer cells – cell-based, 24 h, human, pilot screen (AID 572;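 active = viability at or below 10% of carrier control in both of two separate runs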;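 note: compound exposure lasted between 18 and 24 h rather than exactly 24 h; 100% = carrier-treated control wells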); settings: SK-BR-3 viability, CellTiter-Glo luminescence, at 10 µM, stronger effect = lower value
[3] = HUVEC growth inhibition – cell-based, human, primary screen (AID 575); settings: HUVEC proliferation, CellTiter-Glo luminescence, 72 h; at 10 µM; stronger effect = lower value;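 note: 100% = median of untreated cell wells with 0.1% DMSO on each plate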
Summary of the method: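 material = primary HUVEC, no more than 12 passages | input = 1250 cells per well | controls = vehicle and MePR control wells | measured by = CTG luminescence | times = 72 h compound incubation | format = collagen-coated 384-well format | read-out = % viability vs DMSO wells | doses = single 10 µM dose, 0.1% DMSO, from 5x medium stock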

[4] = H69AR cell proliferation blockers – human, duplicate replicates, primary screen (AID 580;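 active = viability at or under a set limit in both replicates, limit being median viability minus 3 SD, cut at about 48% in these data, passing the limit was not always enough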;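 note: 100% = mean luminescence of untreated wells and 0% = no signal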); settings: H69AR lung tumor cells viability, ATP luminescence, 72 h; at 10 µM; stronger effect = lower value
[5] = MRP1 drug-resistance reversers in H69AR cells – cell-based, doxorubicin co-treatment, pilot screen (AID 601;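 active = viability loss from added drug above about 55%, and viability with drug at most 40%, in both replicates, limit read from the data, passing the limit was not always enough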); settings: CellTiter-Glo, 72 h, at 10 µM; for differential viability (reversal): stronger effect = higher value
[6] = yeast transport mutant growth inhibition pilot in 384-well plates, post-Golgi transport modulator project (AID 636; in the data active = inhibition above about 31%); settings: absorbance 615 nm, about 18 h, stronger effect = higher value
[7] = growth suppression of yeast trafficking mutant, preliminary HTS, modulators of trafficking downstream of Golgi apparatus project, 1536-format plate, OD 615 nm (AID 637; in the data active = inhibition above about 30%); settings: yeast transport mutant growth, absorbance 615 nm, 18 h; stronger effect = higher value
[8] = H69AR cells + 2 uM doxorubicin, measured here: viability with 2 uM doxorubicin, stronger effect = lower value
[9] = H69AR cells, compound alone cytotoxicity

Chain of Pantothenate synthetase (Mycobacterium tuberculosis (strain ATCC 25618 / H37Rv)) (P9WIL5 whole entry, looked up): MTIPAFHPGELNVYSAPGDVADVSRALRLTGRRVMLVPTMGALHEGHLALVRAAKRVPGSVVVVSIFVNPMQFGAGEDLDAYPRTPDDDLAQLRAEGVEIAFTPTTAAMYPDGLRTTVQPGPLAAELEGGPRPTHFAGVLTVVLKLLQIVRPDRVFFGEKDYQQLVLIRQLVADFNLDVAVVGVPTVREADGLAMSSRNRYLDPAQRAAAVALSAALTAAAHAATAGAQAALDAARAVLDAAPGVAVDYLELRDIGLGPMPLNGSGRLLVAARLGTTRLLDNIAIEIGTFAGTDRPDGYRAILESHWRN

| Structure (SMILES) | inhibition [1] | viability [2] | viability [3] | viability [4] | differential viability (reversal) ([5]; H69AR cells + 2 uM doxorubicin) | viability [5, 8] | viability [5, 9] | inhibition [6] | inhibition [7] |
| --- | --- | --- | --- | --- | --- | --- | --- | --- | --- |
| CC1=NOC2(C)Nc3ncnn3C(c3ccccc3)C12 (stereo not drawn) | 0% (inactive) | 118% (inactive) | 93% (inactive) | 94.5% (inactive) | -3.04% (inactive) | 97.5% | 94.5% | -6.03% (inactive) | 7.9% (inactive) |
| C[N+]1(C)CCN(c2ccccc2)CC1 | 8% (inactive) | 118% (inactive) | 95.8% (inactive) | 84.9% (inactive) | -12.1% (inactive) | 97% | 84.9% | -1.69% (inactive) | 0.5% (inactive) |
| COc1ccc(Cc2nccc3cc(OC)c(OC)cc23)cc1OC | 0% (inactive) | 88% (inactive) | 78.6% (inactive) | 81.7% (inactive) | -0.28% (inactive) | 82% | 81.7% | 0.39% (inactive) | -2.5% (inactive) |
| COc1ccc(CC[n+]2cc(/N=C(\C)[O-])on2)cc1OC | 0% (inactive) | 146% (inactive) | 93.9% (inactive) | 92.1% (inactive) | -3.11% (inactive) | 95.2% | 92.1% | 0.52% (inactive) | 4.26% (inactive) |
| CN1CC[C@@]23CCCC[C@@H]2[C@@H]1Cc1ccc(O)cc13 | 1% (inactive) | 88% (inactive) | 79.4% (inactive) | 95.8% (inactive) | 7.79% (inactive) | 88% | 95.8% | -3.12% (inactive) | -0.33% (inactive) |
| CN(C)CCc1nc2ccccc2c(=O)n1-c1ccccc1 | 0% (inactive) | 107% (inactive) | 92.1% (inactive) | 90.6% (inactive) | -1.03% (inactive) | 91.6% | 90.6% | -2.08% (inactive) | -4.43% (inactive) |
| CN(C)[C@@H]1C(=O)C(C(N)=O)=C(O)[C@@]2(O)C(=O)C3=C(O)c4c(O)cccc4[C@@](C)(O)[C@H]3C[C@@H]12 | 2% (inactive) | 91% (inactive) | 102% (inactive) | 102% (inactive) | 11.8% (inactive) | 89.8% | 102% | 0.13% (inactive) | -2% (inactive) |
| CC(C)(C)P(=O)(c1ccncc1)N1CCCC1 (stereo not drawn) | 4% (inactive) | 111% (inactive) | 105% (inactive) | 92.8% (inactive) | -5.79% (inactive) | 98.6% | 92.8% | -7.3% (inactive) | -2.18% (inactive) |
| C=CCN1C(=O)C2(C(C(=O)OCC)=C(N)Oc3c2c(=O)oc2ccccc32)c2ccccc21 (stereo not drawn) | 0% (inactive) | 61% (inactive) | 108% (inactive) | 98.2% (inactive) | -10.5% (inactive) | 109% | 98.2% | 0.27% (inactive) | 1.45% (inactive) |
| CCOC(=O)C1=C(N)OC(C)=C(C(=O)OCCOC)C12C(=O)Nc1ccccc12 (stereo not drawn) | 5% (inactive) | 85% (inactive) | 92% (inactive) | 98.2% (inactive) | -9.01% (inactive) | 107% | 98.2% | -4.52% (inactive) | 1.64% (inactive) |
| CC(=O)[C@@]1(O)CC[C@H]2[C@@H]3CC=C4C[C@@H](O)CC[C@]4(C)[C@H]3CC[C@@]21C | 0% (inactive) | 89% (inactive) | 84.6% (inactive) | 89.8% (inactive) | 5.5% (inactive) | 84.3% | 89.8% | -0.26% (inactive) | 4.33% (inactive) |
| O=C1CC[C@@]2(O)[C@H]3Cc4ccc(O)c5c4[C@@]2(CCN3CC2CC2)[C@H]1O5 | 4% (inactive) | 95% (inactive) | 90.6% (inactive) | 99.5% (inactive) | 11% (inactive) | 88.6% | 99.5% | 0.26% (inactive) | 2.17% (inactive) |
| C[C@]12CCC(=O)C=C1CC[C@@H]1[C@@H]2CC[C@]2(C)C(=O)CC[C@@H]12 | 0% (inactive) | 79% (inactive) | 76.8% (inactive) | 85.3% (inactive) | -1.5% (inactive) | 86.8% | 85.3% | -3.38% (inactive) | -0.83% (inactive) |
| CC(C)[C@H]1C(=O)N2CCC[C@H]2[C@]2(O)O[C@](NC(=O)[C@@H]3C=C4c5cccc6[nH]cc(c56)C[C@H]4N(C)C3)(C(C)C)C(=O)N12 | 5% (inactive) | 104% (inactive) | 86.4% (inactive) | 104% (inactive) | 0.81% (inactive) | 103% | 104% | -0.78% (inactive) | 7.17% (inactive) |
| CCCNS(=O)(=O)c1ccc(OCC(=O)N2CCN(Cc3ccccc3)CC2)cc1 | 0% (inactive) | 111% (inactive) | 86.6% (inactive) | 88.6% (inactive) | 0.375% (inactive) | 88.2% | 88.6% | -5.07% (inactive) | 5.97% (inactive) |
| NCC1(CC(=O)O)CCCCC1 | 3% (inactive) | 105% (inactive) | 101% (inactive) | 96.8% (inactive) | 7.93% (inactive) | 88.9% | 96.8% | -1.17% (inactive) | 2% (inactive) |
| CN1CCN(c2c[nH]c(=O)[nH]c2=O)CC1 | 0% (inactive) | 110% (inactive) | 90.6% (inactive) | 96.7% (inactive) | 5.06% (inactive) | 91.6% | 96.7% | -7.53% (inactive) | -6.29% (inactive) |
| COc1ccc(CCn2c(O)c(C=NCc3cccnc3)c(=O)[nH]c2=O)cc1OC | 0% (inactive) | 63% (inactive) | 118% (inactive) | 95.4% (inactive) | 1.12% (inactive) | 94.3% | 95.4% | -4.67% (inactive) | 1.97% (inactive) |
| Cc1cc(OCC(=O)O)c2c3c(c(=O)oc2c1)CCCC3 | 1% (inactive) | 132% (inactive) | 85.9% (inactive) | 84.8% (inactive) | -3.02% (inactive) | 87.9% | 84.8% | -4.16% (inactive) | 7.38% (inactive) |
| O=C(CN1C2CCC1CC(O)(c1cccnc1)C2)Nc1ccc2c(c1)OCO2 (stereo not drawn) | 11% (inactive) | 72% (inactive) | 90.2% (inactive) | 91.3% (inactive) | 2.46% (inactive) | 88.8% | 91.3% | -6.53% (inactive) | 3.44% (inactive) |
| CN(C)[C@@H]1C(=O)C(C(N)=O)=C(O)[C@@]2(O)C(=O)C3=C(O)c4c(O)cccc4[C@@](C)(O)[C@H]3[C@H](O)[C@@H]12 | 3% (inactive) | 115% (inactive) | 101% (inactive) | 103% (inactive) | 2.03% (inactive) | 101% | 103% | 0.52% (inactive) | 1.17% (inactive) |
| CNP1(NC)=NC(C(F)(F)F)=NC(C(F)(F)F)=N1 | 3% (inactive) | 95% (inactive) | 124% (inactive) | 98.1% (inactive) | 6.97% (inactive) | 91.2% | 98.1% | -6.99% (inactive) | 4.36% (inactive) |
| c1ccc2c3c([nH]c2c1)CNCC3 | 0% (inactive) | 116% (inactive) | 77.7% (inactive) | 89.9% (inactive) | 9.92% (inactive) | 80% | 89.9% | -1.17% (inactive) | 0.5% (inactive) |
| CC(C)OCCCNC(=O)c1c(N)n(Cc2cccs2)c2nc3ccccc3nc12 | 0% (inactive) | 26% | 6.24% (active) | 61.1% (inactive) | -18.8% (inactive) | 79.8% | 61.1% | -2.47% (inactive) | -7.33% (inactive) |
| CC(=NCCCN1CCOCC1)c1c(O)n(-c2ccccc2C)c(=O)[nH]c1=O | 0% (inactive) | 100% (inactive) | 91.3% (inactive) | 92.2% (inactive) | 5.16% (inactive) | 87% | 92.2% | -0.14% (inactive) | -5% (inactive) |
| O=c1[nH]c(=O)n(-c2cccc3ccccc23)c(O)c1C=NCCCn1ccnc1 | 0% (inactive) | 63% (inactive) | 101% (inactive) | 102% (inactive) | 10% (inactive) | 92% | 102% | -5.21% (inactive) | 1.27% (inactive) |
| N=C(N)c1c(O)n(C2CCCCC2)c(=O)n(C2CCCCC2)c1=O | 0% (inactive) |  | 2.35% (active) | 2.02% (active) | 0.155% (inactive) | 1.86% | 2.02% | -9.32% (inactive) | 7.14% (inactive) |
| C[C@H]1CCC/C=C/C2C[C@H](O)CC2[C@H](O)/C=C/C(=O)O1 (stereo partly drawn) | 0% (inactive) | 120% (inactive) | 7.17% (active) |  | 0.59% (inactive) | 1.34% | 1.93% | -2.08% (inactive) | 0% (inactive) |
| Cc1c2ccncc2c(C)c2c1[nH]c1ccccc12 | 0% (inactive) |  | 1.5% (active) |  | 0.18% (inactive) | 0.98% | 1.16% | 1.56% (inactive) | 3.33% (inactive) |
| Clc1ccc(COC(Cn2ccnc2)c2ccc(Cl)cc2Cl)cc1 (stereo not drawn) | 2% (inactive) | 123% (inactive) | 73.4% (inactive) |  | -9.47% (inactive) | 48% | 38.5% |  |  |
